In ChEMBL document CHEMBL1121406, “Synthesis, in vitro opiate activity, and intramolecular tyrosine--tryptophan distances of [4-tryptophan]enkephalin analogues. A reassessment of conformational models of enkephalin in solution” (1980):
Peptide text beside a SMILES is read from it.

Species: Cavia porcellus
Experiment: Relative narcotic agonistic activity was performed by inhibition of electrically evoked contractions compared with [Met5]-enkephalin (100%) in guinea pig ileum
Assay type: functional
Design: scale not given: the % may be the effect or the level left
How it was run: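 Isolated guinea pig ileum; inhibition of electrically evoked contractions as agonist read-out. Single pulses of 4-ms duration at 3 to 6 V; isometric contractions recorded. Potency expressed relative to [Met5]enkephalin taken as 100%.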

CSCC[C@H](NC(=O)[C@H](Cc1c[nH]c2ccccc12)NC(=O)CNC(=O)CNC(=O)[C@@H](N)Cc1ccc(O)cc1)C(=O)O (H-YGGWM-OH)
Activity: 27%

COc1ccc(C[C@H](N)C(=O)NCC(=O)NCC(=O)N[C@@H](Cc2ccccc2)C(=O)N[C@@H](CCSC)C(=O)O)cc1
Activity: 2%

COc1ccc(C[C@H](N)C(=O)NCC(=O)NCC(=O)N[C@@H](Cc2c[nH]c3ccccc23)C(=O)N[C@@H](CCSC)C(=O)O)cc1
Activity: 0.5%

CC(C)C[C@@H](C(=O)O)N(C)C(=O)[C@H](Cc1ccccc1)NC(=O)CNC(=O)CNC(=O)[C@@H](N)Cc1ccc(O)cc1
Activity: 70%

N[C@@H](Cc1ccc(O)cc1)C(=O)NCC(=O)NCC(=O)N[C@@H](Cc1ccccc1)C(=O)N1CCC[C@H]1C(=O)O
Activity: 1%

N[C@@H](Cc1ccc(O)cc1)C(=O)NCC(=O)NCC(=O)N[C@@H](Cc1c[nH]c2ccccc12)C(=O)N1CCC[C@H]1C(=O)O
Activity: 1%

CC(C)C[C@H](NC(=O)[C@H](Cc1c[nH]c2ccccc12)NC(=O)CNC(=O)CNC(=O)[C@@H](N)Cc1ccc(O)cc1)C(=O)O
Activity: 10%

CSCC[C@H](NC(=O)[C@H](Cc1ccccc1)NC(=O)CNC(=O)CNC(=O)[C@@H](N)Cc1ccc(O)cc1)C(=O)O
Activity: 100%

CSCC[C@H](NC(=O)[C@H](Cc1c[nH]c2ccccc12)N(C)C(=O)CNC(=O)CNC(=O)[C@@H](N)Cc1ccc(O)cc1)C(=O)O
Activity: 39%

CC(C)C[C@@H](C(=O)O)N(C)C(=O)[C@H](Cc1c[nH]c2ccccc12)NC(=O)CNC(=O)CNC(=O)[C@@H](N)Cc1ccc(O)cc1
Activity: 4%

CC(C)C[C@H](NC(=O)[C@H](Cc1ccccc1)NC(=O)CNC(=O)CNC(=O)[C@@H](N)Cc1ccc(O)cc1)C(=O)O [ENKEPHALIN]
Activity: 24%
